Measurements taken from ChEMBL document CHEMBL4118104, “Design, Synthesis, and Evaluation of Orally Bioavailable Quinoline-Indole Derivatives as Innovative Multitarget-Directed Ligands: Promotion of Cell Proliferation in the Adult Murine Hippocampus for the Treatment of Alzheimer's Disease” (J Med Chem, 2018).

Tests used:
Type in all cases: ADME, organism-based
[1] = MRT (0 to t) in Sprague-Dawley rat at 5 mg/kg, iv administered as single dose by LC-MS/MS analysis; details: in vivo
[2] = MRT (0 to infinity) in Sprague-Dawley rat at 5 mg/kg, iv administered as single dose by LC-MS/MS analysis; details: in vivo
[3] = MRT (0 to t) in Sprague-Dawley rat at 30 mg/kg, po by LC-MS/MS analysis; details: in vivo
In short: (§1)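 SD rats given a single oral gavage dose of 30 mg/kg, n = 3; plasma levels by LC-MS/MS; bioavailability computed against the 5 mg/kg intravenous arm.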

[4] = Tmax in Sprague-Dawley rat at 30 mg/kg, po by LC-MS/MS analysis; details: in vivo; in short: as §1
[5] = AUC (0 to t) in Sprague-Dawley rat at 30 mg/kg, po by LC-MS/MS analysis; details: in vivo
[6] = AUC (0 to infinity) in Sprague-Dawley rat at 5 mg/kg, iv administered as single dose by LC-MS/MS analysis; design: dose 5 mg/kg, time infinity, route intravenous; details: in vivo
In short: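 SD rats given 5 mg/kg intravenously, n = 3; pharmacokinetic parameters derived from plasma concentrations.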

[7] = Drug uptake in Sprague-Dawley rat brain at 30 mg/kg, po after 1 hr by LC-MS/MS analysis; details: read-out: Drug uptake
In short: (§2)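 SD rats, single oral gavage 30 mg/kg, n = 3; plasma and brain drug levels taken 1 h after dosing, measured by LC-MS/MS.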

[8] = Volume of distribution at steady state in Sprague-Dawley rat at 5 mg/kg, iv administered as single dose by LC-MS/MS analysis; details: in vivo, read-out: Vdss
[9] = Drug uptake in Sprague-Dawley rat plasma at 30 mg/kg, po after 1 hr by LC-MS/MS analysis; in short: as §2

`Cl.Oc1ccc2[nH]c(-c3ccc4c(Cl)cc(Cl)c(O)c4n3)cc2c1` showed an MRT last [1] of 22.8 min, an MRT inf [2] of 24.6 min and an MRT last [3] of 152 min. The Tmax [4] was 30 min, the AUC(0-t) [5] was 1500 ng·h/mL and the AUC(0-inf) [6] was 2120 ng·h/mL. For the same molecule, the concentration at 1 h [7] was 579 ng/g, the Vd [8] was 0.954 L/kg and the concentration at 1 h [9] was 902 ng/g.
